# Experiments:
# Trichoplusia ni [1] = assay: Oviposition deterrent activity against adult female Trichoplusia ni (cabbage looper) moths introduced along with male moths into oviposition cage containing compound pretreated cabbage leaves assessed as eggs laying on the leaf disks at 0.25% after 48 hr; assay type: functional
# In short: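 Choice test: one male and one female moth were caged with a control and a treated cabbage leaf (~100-110 cm²). Each side was sprayed with 0.5 mL MeOH or methanolic test solution at 0.25%. Values are mean ± SE, N = 35-40.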
# Trichoplusia ni [2] = assay: Feeding deterrent activity against freshly molted third-instar larval stage of Trichoplusia ni (cabbage looper) in compound pretreated cabbage leaves after 3 to 5 hr by leaf disk choice bioassay; assay type: functional, organism-based
# In short: (§1)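 Leaf-disk choice test on greenhouse cabbage (Stonehead) leaves from 5-6-week plants. Freshly molted third-instar T. ni from a diet-reared colony (>50 generations) were starved 4-5 h. One disk had 10 μL test solution painted on each side, the other carrier solvent only. There were 25 larvae per treatment. Run ended at ~50% control disk eaten (3-5 h). Deterrence = (C−T)/(C+T)×100 from consumed areas.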
# Trichoplusia ni [3] = assay: Feeding deterrent activity against freshly molted third-instar larval stage of Trichoplusia ni (cabbage looper) in compound pretreated cabbage leaves at 50 ug/cm2 after 3 to 5 hr by leaf disk choice bioassay; assay type: functional; in short: as §1
# Trichoplusia ni [4] = conditions: in vivo, 24 h
SMILES,Activity (Trichoplusia ni [1]) [%],DC50 (Trichoplusia ni [2]) [microg/cm2],Activity (Trichoplusia ni [3]) [%],mortality (Trichoplusia ni [4]) [%]
C=CCc1cc(OCCCC)ccc1OCCC,21,33,65,17
C=CCc1cc(OCCC(C)C)ccc1OCCC,21,33,65,17
C=CCc1cc(OCCC)ccc1OCCC,21,33,65,17
C=CCc1cc(OCC)ccc1OCCC,21,33,65,17
C=CCc1cc(OC)ccc1OC,14,20,80,17
C=CCc1cccc(OCCC)c1OC,32,15.5,100,17
C=CCc1cccc(OCC)c1OC,32,15.5,100,17
C=CCc1cccc(OC)c1OC,32,15.5,100,17
C=CCc1cccc(OCCC(C)C)c1OC,32,15.5,100,17
C=CCc1cccc(OCCCC)c1OC,32,15.5,100,17
C=CCOc1ccccc1OCCCC [1-allyloxy-2-butoxybenzene],35,17,92,19
C=CCOc1ccccc1OCCC [1-allyloxy-2-propoxybenzene],12,12,96,10
C=CCOc1ccc(OC)cc1 [1-allyloxy-4-methoxybenzene],13,30,62,6
COc1cccc(OCCC(C)C)c1 [1-isopentyloxy-3-methoxybenzene],30,29,89,30
CCCCOc1ccccc1OCCC [1-propoxy-2-butoxybenzene],37,21,98,19
CCCOc1cccc(OCCC(C)C)c1 [3-PROPOXY-1-ISOPENTOXYBENZENE],9,17,97,10
CCCOc1ccc(OCC)cc1 [4-ETHOXY-1-PROPOXYBENZENE],10,33.3,100,17
C=CCOc1ccc(CC=C)cc1OC [ALLYLEUGENOL],16,15,86,18
CCN(CC)C(=O)c1cccc(C)c1 [DIETHYLTOLUAMIDE],23,47,60,7
C=CCc1ccc(OCC)c(OC)c1 [ETHYLEUGENOL],18,50,51,35
C=CCc1ccc(OCCC(C)C)c(OC)c1 [ISOPENTYLEUGENOL],9,25,86,28
C=CCc1ccc(OCCCC)c(OC)c1 [N-BUTYLEUGENOL],34,12,92,15
C=CCc1ccc(OCCC)c(OC)c1 [PROPYLEUGENOL],29,19,84,37
